Measurements taken from publication PMC2886590 (Journal of molecular biology, 2010).

B1: F1568A: MLL PHD3 point mutant (GST-PHD3 in vitro; engineered into full-length MLL in cells) (protein)
chain: KGNACPLCDKCYDDDDYESKMMQCGKCDRWVHSKCENLSDEMYEILSNLPESVAYTCVNCTER
modifications: left off: GST, end not stated, kept
B2: D1592A: MLL PHD3 point mutant, acidic residue replaced with Ala (PHD3 in vitro; full-length MLL in cells) (protein)
chain: KGNFCPLCDKCYDDDDYESKMMQCGKCARWVHSKCENLSDEMYEILSNLPESVAYTCVNCTER
modifications: left off: GST, end not stated, kept
B3: M1585A: "loss-of-function" MLL PHD3 point mutant (PHD3 in vitro; full-length MLL in cells) (protein)
chain: KGNFCPLCDKCYDDDDYESKAMQCGKCDRWVHSKCENLSDEMYEILSNLPESVAYTCVNCTER
modifications: left off: GST, end not stated, kept
B4: W1594A: "loss-of-structure" MLL PHD3 point mutant (PHD3 in vitro; full-length MLL in cells) (protein)
chain: KGNFCPLCDKCYDDDDYESKMMQCGKCDRAVHSKCENLSDEMYEILSNLPESVAYTCVNCTER
modifications: left off: GST, end not stated, kept
B5: Y1576A: MLL PHD3 finger point mutant, tested in vitro only (protein)
chain: KGNFCPLCDKCADDDDYESKMMQCGKCDRWVHSKCENLSDEMYEILSNLPESVAYTCVNCTER
modifications: left off: GST, end not stated, kept

Columns and labels:
MEIS1 promoter = assay: ChIP: MLL occupancy at MEIS1; type: cell-based; conditions: HA-tagged full-length MLL, 293T cells
Procedure, shortened: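 293T cells were transfected with HA-tagged full-length MLL, wild type or point mutant, for two days. ChIP was then run with the indicated antibodies. Quantitative PCR was done on ChIP-bound and input DNA at the MEIS1 promoter, with a MEIS1 3' genomic region for comparison.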

[1] = system: histone H3 tail (H3K4me3); type: binding; conditions: mutant PHD3; pull-down, microarray and NMR
Procedure, shortened: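 GST-fused MLL PHD3 (residues 1565-1627), wild type or mutant, was expressed in E. coli BL21(DE3) pLysS and purified on glutathione resin. It was incubated with C-terminally biotinylated histone H3 tail peptides (residues 1-21) on streptavidin beads in 50 mM Tris pH 7.5, 150 mM NaCl, 0.05% NP-40. Beads were washed five times, and bound protein was detected by anti-GST western blot. GST-PHD3 without peptide served as control.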

H3K4me3 peptide = assay: NMR titration of PHD3 mutants with H3K4me3 peptide; type: binding; conditions: data not shown; for H3K4me3 binding of mutant (1H,15N HSQC): 0.2 mM 15N-labeled mutant PHD3, H3K4me3 12-mer peptide; for changes in 1H,15N HSQC spectra induced by H3K4me3 peptide: 0.2 mM 15N-labeled mutant PHD3
Procedure, shortened: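 PHD3 finger (residues 1565-1627, wild type or mutant) was expressed as a GST fusion in E. coli BL21(DE3) pLysS grown in 15NH4Cl minimal medium. It was affinity-purified, GST-cleaved, size-exclusion purified and held in 25 mM d11-Tris pH 6.8, 150 mM KCl, 10 mM deuterated DTT and 7% 2H2O. 12-mer histone tail peptides were added stepwise to 0.2 mM protein, and normalized chemical shift changes were tracked in 1H,15N HSQC spectra.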

[2] = MLL protein levels by western blot; type: cell-based; conditions: 293T cells, Fig. 3B

Molecule	MEIS1 occupancy (MEIS1 promoter)	ability to recognize H3K4me3 [1]	H3K4me3 binding of mutant (1H,15N HSQC) (H3K4me3 peptide)	changes in 1H,15N HSQC spectra induced by H3K4me3 peptide (H3K4me3 peptide)	protein stability in vivo [2]
B1	also occupied the MEIS1 promoter				
B2	also occupied the MEIS1 promoter				
B3	also occupied the MEIS1 promoter	more severely compromised	binding was essentially abolished	small to negligible changes	
B4		more severely compromised			reduced stability in vivo
B5		more severely compromised	binding was essentially abolished	small to negligible changes	
